Consider four compounds from ChEMBL document CHEMBL3351723, “New derivatives of lupane triterpenoids disturb breast cancer mitochondria and induce cell death” (Bioorg Med Chem, 2014).

Data set [1] relates to Hs-578T. Put plainly: Induction of apoptosis in human Hs578T cells assessed as increase in p53 protein at 1 ug/ml after 24 hrs by Western blot analysis. The class given is functional, cell-based. A digest of the protocol:
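About 1.0×10^6 attached and floating HS578T cells, treated 24 h at 1 μg/ml, were lysed in HEPES/sucrose buffer with DTT, PMSF and protease inhibitors. Extracts were stored at -80°C, then p53 and cyclophilin D were semi-quantified by Western blot. Six experiments, mean ± SEM.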
(In western blotting, separated proteins are transferred to a membrane and probed.)

Data set [2] concerns Liver microsome. The data set can be described thus: Induction of mitochondrial function disruption in Wistar Han rat liver mitochondria energized with succinate assessed as State-4 level per mg of protein measured at 0.067 ug/mg of protein (reference value: 33.5 +/- 7.5 nmol/mg protein/min). The class given is functional.
Data set [3] can be described thus: Cell cycle arrest against human Hs578T cells assessed as increase in cells at G0/G1 phase at 0.5 ug/ml after 24 to 48 hrs by propidium iodide staining based flow cytometry. The class given is functional. As to conditions: Hs-578T. In outline:
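Log-phase Hs578T cells exposed 24 and 48 h to 0.5 μg/ml. Adherent plus floating cells fixed in cold 70% ethanol, kept overnight at -20°C, washed into PBS-T (132 mM NaCl, 4 mM KCl, 1.2 mM NaH2PO4, 0.1% Tween). Treated with 20 μg/ml RNase for 45 min at 37°C, then propidium iodide for 30 min at 37°C. Phase percentages read by flow cytometry. Mean ± SEM, 5 experiments.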
(In general: In flow cytometry, cells or beads pass a laser one at a time.)

In data set [4] the test system is Liver microsome. The data set can be described thus: Induction of mitochondrial permeability transition pore in Wistar Han rat liver mitochondria assessed as mitochondrial swelling by spectrophotometry relative to control.
Data set [5] has as its system Liver microsome. The data set can be described thus: Induction of mitochondrial function disruption in Wistar Han rat liver mitochondria energized with succinate assessed as adenosine diphosphate/O ratio measured at 0.133 ug/mg of protein (reference value: 2.3 +/- 0.2 no_unit). Type of data set: functional.
The nature of data set [6]: Cytotoxicity against human Hs578T cells assessed as decrease in live cells at 1 ug/ml for 24 to 48 hrs by flow cytometry. Type of data set: functional. Particulars: Hs-578T. In outline: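 Hs578T seeded at 2.5×10^4 cells/ml, exposed to 1 μg/ml or DMSO for 24 and 48 h. Cells trypsinized and resuspended in HEPES-buffered saline with 15 mM glucose. Stained 15 min at 37°C with 1 μM ethidium homodimer and 0.1 μM calcein-AM. Green (calcein) and red (ethidium homodimer) signals read by flow cytometry. Mean ± SEM, 6 experiments.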

Data set [7] can be described thus: Induction of mitochondrial permeability transition pore in Wistar Han rat liver mitochondria assessed as mitochondrial swelling by spectrophotometry. Type of data set: functional. A digest of the protocol:
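Isolated rat liver mitochondria were energized with succinate plus rotenone and pre-incubated with compound at 0.07–1.33 µg/mg protein. MPT was then triggered by one Ca2+ pulse of 40 nmol/mg protein. Swelling was followed as pseudo-absorbance at 540 nm, and amplitude is basal minus the reading 600 s after Ca2+. Cyclosporin A at 1 µM was the reference, with 6 preparations.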

The subject of data set [8] is Liver microsome. Put plainly: Induction of mitochondrial function disruption in Wistar Han rat liver mitochondria energized with succinate assessed as State-4 level per mg of protein measured at 0.667 ug/mg of protein (reference value: 33.5 +/- 7.5 nmol/mg protein/min). Type of data set: functional.
In another data set the test system is MCF7. Put plainly: Cytotoxicity against human MCF7 cells assessed as reduction in cell number in glucose-free, galactose/glutamine medium after 3 to 5 days. Type of data set: functional, cell-based. A digest of the protocol:
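Cells grown in glucose-free DMEM with galactose (1.8 g/L), L-glutamine (0.584 g/L), pyruvate and 10% FBS, forcing ATP from oxidative phosphorylation. Exposed to a dose range for 1, 3 and 5 days. Cell number read by sulforhodamine B and expressed as % of control. Mean ± SEM, 5 experiments.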

Data set [9] deals with Liver microsome. The data set can be described thus: Induction of mitochondrial function disruption in Wistar Han rat liver mitochondria energized with succinate assessed as State-3 level per mg of protein measured at 0.133 ug/mg of protein (reference value: 130.8 +/- 24.1 nmol/mg protein/min). The class given is functional.
In data set [10] the test system is Hs-578T. Put plainly: Induction of apoptosis in human Hs578T cells assessed as increase in caspase 3 like activity at 1 ug/ml after 24 hrs. The class given is functional, cell-based.
The nature of data set [11]: Induction of apoptosis in human Hs578T cells assessed as distribution of mitochondrial polarization and morphology at 0.25 ug/ml after 6 hrs by confocal microscopy. Type of data set: functional, cell-based. Particulars: Hs-578T. A digest of the protocol:
(§1)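 Cells were seeded on glass coverslips and left to attach for 24 h. They were then exposed to vehicle or 0.25 μg/ml compound for 6 h. For the last 30 min they were loaded with 100 nM TMRM in saline buffer with 15 mM glucose, and the probe was kept present during imaging. Mitochondrial polarization and morphology were imaged by fluorescence microscopy, and the TMRM fluorescence standard deviation was quantified. Four independent preparations, mean ± SEM.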

For data set [12], the system named is Hs-578T. The data set can be described thus: Cytotoxicity against human Hs578T cells at 0.125 to 2 ug/ml incubated for 6 hrs folowed by drug wash out and fresh medium addition and measured 5 days after wash out. Type of data set: functional, cell-based.
The subject of data set [13] is Liver microsome. The data set can be described thus: Induction of mitochondrial function disruption in Wistar Han rat liver mitochondria energized with succinate assessed as State-4 level per mg of protein measured at 1.333 ug/mg of protein (reference value: 33.5 +/- 7.5 nmol/mg protein/min). Type of data set: functional.
Data set [14] in a line: Cytotoxicity against human MCF12A cells at 0.125 to 2 ug/ml after 1 to 5 days by sulforhodamine B assay. Type of data set: cell-based. As to conditions: mcf-12a. In outline: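 Non-tumor cells seeded at 2×10^4 cells/ml and treated 24 h after seeding, in high-glucose DMEM with pyruvate, 10% FBS and penicillin-streptomycin, 37°C, 5% CO2. Compound exposure 0.125–2 μg/ml for 1, 3 and 5 days, with vehicle controls. Cells fixed and stained with sulforhodamine B for total cell mass. Data given as % of untreated control at each time point; five independent experiments.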
(In general: In SRB staining, fixed cells bind dye roughly in proportion to their protein.)

The test system of data set [15] is Hs-578T. The data set can be described thus: Effect on Bcl2 protein level in human Hs578T cells at 1 ug/ml after 24 hrs by Western blot analysis. Type of data set: functional, cell-based.
Data set [16] in a line: Induction of apoptosis in human Hs578Bst cells assessed as distribution of mitochondrial polarization and morphology at 0.25 ug/ml after 6 hrs by confocal microscopy. The class given is functional, cell-based. In outline:
as §1

For data set [17], the system named is Liver microsome. The data set can be described thus: Induction of mitochondrial function disruption in Wistar Han rat liver mitochondria energized with succinate assessed as respiratory control ratio measured at 0.667 ug/mg of protein (reference value: 4.1 +/- 0.5 no_unit). Type of data set: functional.
The subject of data set [18] is Liver microsome. The data set can be described thus: Induction of mitochondrial function disruption in Wistar Han rat liver mitochondria energized with succinate assessed as respiratory control ratio measured at 0.133 ug/mg of protein (reference value: 4.1 +/- 0.5 no_unit). The class given is functional.
Data set [19] concerns Liver microsome. Put plainly: Induction of mitochondrial function disruption in Wistar Han rat liver mitochondria energized with succinate assessed as State-3 level per mg of protein measured at 1.333 ug/mg of protein (reference value: 130.8 +/- 24.1 nmol/mg protein/min). Type of data set: functional.
Data set [20] has as its system Hs-578T. The data set can be described thus: Induction of apoptosis in human Hs578T cells assessed as increase in caspase 9 like activity at 1 ug/ml after 24 hrs. Type of data set: functional, cell-based. A digest of the protocol: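 HS578T cells were treated 24 h at 1 μg/ml. Attached and floating cells were lysed in HEPES pH 7.4/CHAPS/DTT buffer. Extract protein was incubated 2 h at 37°C with […] Ac-DEVD-pNA (caspase-3) or Ac-LEHD-pNA (caspase-9). Released p-nitroanilide was read at endpoint against a pNA calibration. Six experiments, mean ± SEM.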

Calls of active or inactive are those of the source. No cut-off for these calls is given here.

For `C=C(C)[C@@H]1CC[C@]2(COC(=O)C[n+]3ccc(N(C)C)cc3)CC[C@]3(C)[C@H](CC[C@@H]4[C@@]5(C)CC[C@H](OC(=O)C[n+]6ccc(N(C)C)cc6)C(C)(C)[C@@H]5CC[C@]43C)[C@@H]12.[Cl-].[Cl-]`, the outcome (with Hs-578T [1]; in data set [3]; with Hs-578T [10]; in data set [11]; in [16]) was Active. In addition, the Activity was 24.5 nmol/min in the data set with Liver microsome [2]; “Dose-dependent effect” in data set [7]; 34.5 nmol/min with Liver microsome [8]; 130 nmol/min in the data set on Liver microsome [9]; 34.8 nmol/min with Liver microsome [13]; “Toxic” in [14]. In addition, the Activity in the data set on Liver microsome [19] was determined as 131 nmol/min. For the same compound, in the data set with Liver microsome [4], the fold change (FC) was determined as 5. Besides, the Ratio with Liver microsome [5] was 2.4; in the data set on Liver microsome [17], 4.4; with Liver microsome [18], 4.1. The inhibition (as a rule, the share of the control response that was lost under treatment) at 1 µg/mL in data set [6] stood at 10%. In addition, the inhibition entry in the data set with MCF7 and with Hs-578T [12] was “Active” throughout. In addition, the result in the data set with Hs-578T [15] was inactive.

As to `C=C(C)[C@@H]1CC[C@]2(COC(=O)CC[n+]3ccc(N(C)C)cc3)CC[C@]3(C)[C@H](CC[C@@H]4[C@@]5(C)CC[C@H](OC(=O)CC[n+]6ccc(N(C)C)cc6)C(C)(C)[C@@H]5CC[C@]43C)[C@@H]12.[Cl-].[Cl-]`, the outcome (in the data set with Hs-578T [1]; in [3]; in the data set with Hs-578T [20]; with Hs-578T [10]) was Active. Besides, the Activity is 29.4 nmol/min in the data set on Liver microsome [2]; 25.7 nmol/min in the data set with Liver microsome [8]; 111 nmol/min with Liver microsome [9]; 25.7 nmol/min in the data set on Liver microsome [13]; “Toxic” in data set [14]; 112 nmol/min in the data set with Liver microsome [19]. Besides, the Ratio is 1.7 with Liver microsome [5], 4.6 in the data set with Liver microsome [17] and 4.1 in the data set on Liver microsome [18]. Besides, the result (in data set [7]; in the data set with Hs-578T [15]; in [16]) was inactive. The inhibition result in the data set on MCF7 and in the data set on Hs-578T [12] was “Active” in each case.

As for `C=C(C)[C@@H]1CC[C@]2(COC(=O)C[N+](C)(C)C(C)C)CC[C@]3(C)[C@H](CC[C@@H]4[C@@]5(C)CC[C@H](OC(=O)C[N+](C)(C)C(C)C)C(C)(C)[C@@H]5CC[C@]43C)[C@@H]12.[Cl-].[Cl-]`, the outcome (with Hs-578T [1]; in [3]; in the data set on Hs-578T [20]; in the data set on Hs-578T [10]; in [11]; in [16]) was Active. Further, the Activity is 27.5 nmol/min in the data set with Liver microsome [2]; “Dose-dependent effect” in [7]; 28.8 nmol/min with Liver microsome [8]; 121 nmol/min in the data set with Liver microsome [9]; 28.7 nmol/min in the data set with Liver microsome [13]; “Non-toxic” in data set [14]. For the same compound, the Activity with Liver microsome [19] came out at 107 nmol/min. Further, the fold change (FC) in the data set with Liver microsome [4] worked out at 5. The Ratio in the data set on Liver microsome [5] turned out to be 3.1; with Liver microsome [17], 4.3; with Liver microsome [18], 4. The inhibition at 1 µg/mL in data set [6] turned out to be 10%. Moreover, the inhibition result in the data set on MCF7 and with Hs-578T [12] was “Active” in each case. For the same compound, the result with Hs-578T [15] was inactive.

`C=C(C)[C@@H]1CC[C@]2(COC(=O)C(CC)[n+]3ccc(N(C)C)cc3)CC[C@]3(C)[C@H](CC[C@@H]4[C@@]5(C)CC[C@H](OC(=O)C(CC)[n+]6ccc(N(C)C)cc6)C(C)(C)[C@@H]5CC[C@]43C)[C@@H]12` (stereo partly drawn): the result (with Hs-578T [1]; in data set [3]; with Hs-578T [20]; with Hs-578T [10]; in [11]; in data set [16]) was Active. Also, the Activity in the data set with Liver microsome [2] is 24.1 nmol/min; in [7], “Dose-dependent effect”; with Liver microsome [8], 23.2 nmol/min; in the data set on Liver microsome [9], 131 nmol/min; with Liver microsome [13] it was 21.5 nmol/min; in the data set with Liver microsome [19] it was 119 nmol/min. Also, in the data set with Liver microsome [4], the fold change (FC) was found to be 5. Moreover, the Ratio in the data set on Liver microsome [5] stood at 1.6; in the data set on Liver microsome [17], 3.1; in the data set with Liver microsome [18], 3. Moreover, the inhibition at 1 µg/mL in [6] was determined as 10%. For the same compound, the inhibition entry in the data set with MCF7 is “Active”. Moreover, the result in the data set with Hs-578T [15] was inactive.
